Screens: PubChem BioAssay, several laboratories
A selection: hits, their analogues and other compounds. The true share with any hit is near 2.3%.
Glyco luc inh = N-linked glycosylation inhibition | D54 ERlucT glycosylation luciferase reporter, 24 h; percent of 100 nM tunicamycin response | reporter increase, % at 12.5 µM | 360,000 compounds, 0.23% hits;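 active = mean luciferase reporter signal, scaled so untreated is 0 and the glycosylation-blocking control 100, at or above a set limit in every replicate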;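 note: luciferase carries N-glycosylation sites so blocking glycosylation raises the light; 0% = median of neutral control wells and 100% = median of 100 nM tunicamycin wells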
PAX8 reporter = lowers PAX8-driven luciferase in RMG-I cells; RMG-I TPO-luciferase reporter, SteadyGlo, 24 h; inhibition, % at 12.6 µM; 360,000 compounds, 1.2% hits;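 active = mean replicate inhibition at least 60% with every replicate also reaching 60%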;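 note: luciferase light reporting Pax8 driven TPO promoter activity; plate controls were median of neutral control wells for no effect and mitoxantrone controls for full effect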
Arrestin-AP2 inh = inhibitors of human beta-arrestin and AP2 interaction | FITC-arrestin peptide / GST-AP2 beads, flow cytometry; AP2 beta2 appendage carries R879A mutation | AID 504490 | 340,000 compounds, 0.31% hits | inhibition, % at 10 µM;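 active = inhibition above a set limit, near 3 SD of compounds lacking own fluorescence, cut at about 54% in these data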;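 note: plate controls were DMSO wells for no effect and 5 µM unlabelled arrestin peptide for full effect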
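System: GST-AP2 R879A glutathione beads; medium: PBS, Tween 20 0.05%, BSA 0.1%; reagent: fluorescein-tagged arrestin peptide at 50 nM final; schedule: pre-incubation 12 min, peptide binding 1 h, room temperature; detection: flow cytometry, FL1 (488/535 nm); read-out: inhibition as reduced fluorescein signal on beads, percent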
HIV Env fusion = inhibitors of HIV Env-mediated cell fusion. 360,000 compounds, 1.1% hits. HeLa-JRFL Env/CEM21 cell fusion, luciferase. inhibition, % at 12.3 µM;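 active = mean replicate inhibition score of at least 50 and every replicate individually at or above 50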;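 note: 0% = plate neutral controls and 100% = maraviroc near 300 nM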
PfHsp90 set2 = reduces growth (ATP signal) of yeast expressing P. falciparum Hsp90. S. cerevisiae expressing PfHsp90, BacTiter-Glo ATP, 48 h; yeast lacking PDR1 and PDR3 efflux regulators. inhibition, % at 9.4 µM. 310,000 compounds, 0.32% hits;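 active = every replicate shows inhibition above about 80%, whatever the replicate mean, limit read from the data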;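 note: 0% = DMSO neutral controls and 100% = 20 µM radicicol positive controls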
Rtt109 Vps75 = blocks Candida albicans Rtt109/Vps75 acetyltransferase activity; purified Rtt109/Vps75, ThioGlo CoA-SH fluorescence, 4 h; AID 540336; 330,000 compounds, 0.16% hits; inhibition, % at 34.9 µM;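 active = inhibition of at least 50% in every replicate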
Target sequence (Q5AAJ8 whole entry, looked up): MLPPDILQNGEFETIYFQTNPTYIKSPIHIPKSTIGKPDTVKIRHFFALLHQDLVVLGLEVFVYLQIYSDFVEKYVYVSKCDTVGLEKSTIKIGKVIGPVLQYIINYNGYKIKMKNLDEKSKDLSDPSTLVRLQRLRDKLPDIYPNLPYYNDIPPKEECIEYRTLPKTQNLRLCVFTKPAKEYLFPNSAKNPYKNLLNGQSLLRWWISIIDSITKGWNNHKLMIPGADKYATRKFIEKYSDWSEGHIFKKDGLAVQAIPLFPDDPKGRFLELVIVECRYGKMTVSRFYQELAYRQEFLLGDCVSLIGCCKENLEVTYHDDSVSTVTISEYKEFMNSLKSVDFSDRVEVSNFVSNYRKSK
* marks the source's active call; other numbers are inactive results; . = no result shown; + = active, no number; ! = not confirmed by another sample; [ ] = another dose, or the depositor's remark.

SMILES	Glyco luc inh	PAX8 reporter	Arrestin-AP2 inh	HIV Env fusion	PfHsp90 set2	Rtt109 Vps75
CCC(=O)N(C)C[C@@H]1Oc2cc(C#CC(C)C)ccc2S(=O)(=O)N([C@H](C)CO)C[C@H]1C	.	.	.	-63[16.7 µM]	.	.
O=C(NCc1ccc2c(c1)OCO2)c1cc2c(s1)CSC2	1	-7	3	61*	-18	-3
COc1ccc(C2CC(=O)C(C=NCCO)=C(O)C2)cc1OC (stereo not drawn)	0	10	17	-1	16	8
Cc1ccc(S(=O)(=O)C=CS(=O)(=O)c2ccc(C)cc2)cc1	5	47	.	-9	.	.
COC(=O)[C@]12C[C@H](CC(=O)N3CCN(C(=O)c4ccco4)CC3)C(=O)N(CCC3=CCCCC3)C1=C[C@H](C(C)(C)C)O[C@@H]2C	.	37	.	74*	.	.
O=C(COC(=O)COc1ccc(Br)cc1)NCc1ccc2c(c1)OCO2	1	-6	-4	-4	.	3
C[C@H]1CCCCO[C@H](CN(C)C(=O)Nc2ccc(C(F)(F)F)cc2)[C@@H](C)CN([C@@H](C)CO)C(=O)c2cc(NC(=O)c3ccccc3)ccc2O1	.	33	.	75*[16.7 µM]	.	.
CCc1cnc(N2[C@@H](C#N)[C@H](c3ccc(C#Cc4ccccc4F)cc3)[C@@H]2CO)s1	.	-8	.	59*[16.7 µM]	.	.
C[C@H]1CCCCO[C@@H](CN(C)C(=O)Nc2ccc(C(F)(F)F)cc2)[C@@H](C)CN([C@@H](C)CO)C(=O)c2cc(NS(=O)(=O)c3ccc(F)cc3)ccc2O1	.	-21	.	61*[16.7 µM]	.	.
C=CCOc1ccccc1CN(C(=O)CCl)c1ccc2c(c1)OCO2	6	121*	-3	-4	-24	-2
C[C@H](CO)N1C[C@H](C)[C@@H](CN(C)C(=O)Nc2cc(F)ccc2F)Oc2cc(C#CC3CCCC3)ccc2S1(=O)=O	.	28	.	0[16.7 µM]	.	.
CC(C)c1ccc(/C=N/Nc2ccc(C(=O)O)cc2)cc1	-15	82*	-2	66*	-29	13
CCCC(=O)Nc1ccc2c(c1)C(=O)N(C)[C@@H]1CC[C@H](CC(=O)NCC(F)(F)F)O[C@H]1CO2	.	-1	.	13[16.7 µM]	.	.
CCn1c(SCC(=O)Nc2ccc(OC)c(OC)c2)nnc1-c1cccs1	-1	18	-1	2	34	1
CNC(=O)C[C@H]1CC[C@@H]2[C@@H](COc3ccc(NC(=O)Nc4ccc(Cl)cc4)cc3C(=O)N2C)O1	.	1	.	31[16.7 µM]	.	.
CC(C)C(=O)NC(c1cccc([N+](=O)[O-])c1)c1c(O)ccc2ccccc12 (stereo not drawn)	-1	-21	-11	-12	-10	-3
CCCC(=O)NC(c1ccco1)c1cc(Cl)c2cccnc2c1O (stereo not drawn)	0	.	3	.	105*	1
CN(C)C(=O)[C@H]1[C@H](CO)[C@H]2Cn3c(ccc(C4=CCCCC4)c3=O)[C@@H]1N2Cc1ccccc1F	.	-1	.	.	.	.
COc1ccc(NC(=O)c2sccc2SCc2cccc(C(F)(F)F)c2)cc1	-3	.	2	80*	59	8
COc1ccccc1-c1ccc2c(c1)[C@H]1[C@H](CCN1C(=O)CN1CCOCC1)[C@H](CO)N2C	.	-69	.	.	.	.
C[n+]1c2n(c3ccccc31)N=C(c1ccc(Br)cc1)CS2	37*	.	-13	32	.	.
O=C(CCCSc1nnc(SCCCC(=O)c2ccc(F)cc2)s1)c1ccc(F)cc1	-4	.	3	60*	-5	.
COc1cc2cc(C(=O)N(C)Cc3ccccc3)[nH]c2cc1OC	3	14	35	-15	-31	0
C[C@@H]1CN([C@H](C)CO)C(=O)Cc2cc(NC(=O)CCCCCC(=O)Nc3ccccc3N)ccc2O[C@@H]1CN(C)S(=O)(=O)c1ccc(Cl)cc1	.	16	.	11[16.7 µM]	.	.
COc1ccccc1NCC(O)Cn1c2ccccc2c2ccccc21 (stereo not drawn)	-4	17	11	1	-50	15
SMILES	Glyco luc inh	PAX8 reporter	Arrestin-AP2 inh	HIV Env fusion	PfHsp90 set2	Rtt109 Vps75
CNC(=O)C[C@H]1CC[C@H]2[C@@H](COc3ccc(NC(=O)Nc4c(C)noc4C)cc3C(=O)N2C)O1	.	-7	.	-29[16.7 µM]	.	.
O=C(O)CCCNC(=O)C(c1ccccc1)c1ccccc1	2	164*!	-14	8	40	-1
O=C(NC(=S)N1CCN(Cc2ccc3c(c2)OCO3)CC1)c1cccc(Br)c1	0	76*	8	.	-23	15
S=C1Cc2ccccc2N1	13	106*	4	73*	107*	2
C[C@@H]1CN([C@@H](C)CO)S(=O)(=O)c2ccc(C#Cc3ccncc3)cc2O[C@H]1CN(C)C(=O)C1CCOCC1	.	24	.	7[16.7 µM]	.	.
O=C(Nc1cccc2ccccc12)c1ccc([N+](=O)[O-])o1	27*	69*	-3	-14	-18	7
C[C@H](CO)N1C[C@H](C)[C@H](CN(C)S(=O)(=O)c2cccc(F)c2)OCc2cn(nn2)CCCC1=O	.	.	.	7[16.7 µM]	.	.
C=C[C@@H]1c2cc(C)ccc2N(S(=O)(=O)c2ccc(C)cc2)[C@H](c2ccccc2C(F)(F)F)C1(C#N)C#N	-8	29	3	56*	18	-4
Cc1noc(C)c1NC(=O)Nc1ccc2c(c1)C(=O)N([C@@H](C)CO)C[C@H](C)[C@@H](CN(C)S(C)(=O)=O)OCCCC[C@H](C)O2	.	.	.	5[16.7 µM]	.	.
Cc1ccc(S(=O)(=O)N(C)C[C@@H]2Oc3ccc(NC(=O)Nc4cccc5ccccc45)cc3C(=O)N([C@@H](C)CO)C[C@H]2C)cc1	.	13	.	-10[16.7 µM]	.	.
C[C@@H](NC(=O)c1nc[nH]c1C(=O)N1CCN(c2ccccc2)CC1)c1ccccc1	28*	-29	-10	9	.	-5
COc1ccc(-c2cnc3c(NC=O)cc(-c4cccc(NS(C)(=O)=O)c4)cn23)cc1OC	5	112*	.	-110	.	.
C[C@H]1CCCCO[C@H](CN(C)C(=O)Nc2ccc(C(F)(F)F)cc2)[C@@H](C)CN([C@@H](C)CO)C(=O)c2cc(NS(=O)(=O)c3ccccc3)ccc2O1	.	79*	.	78*[16.7 µM]	.	.
CC[C@@]1(C(=O)OC)N[C@H](CN(C)S(=O)(=O)c2ccc(-c3ccccc3)cc2)[C@@H]2C(=O)N(Cc3ccccc3)C(=O)[C@@H]21	-2	5	1	138*	0	-3
O=[N+]([O-])c1ccc(N=NN(CCO)CCO)cc1	-1	-128	12	-115	11	.
O=C(Nc1cc(S(=O)(=O)N2CCCCC2)ccc1Cl)c1ccncc1	1	-23	34	9	2	4
Cc1ccc(C)c(N2CCN(C(=O)CCS(=O)(=O)c3ccc4c(c3)NC(=O)C(C)S4)CC2)c1 (stereo not drawn)	-6	62*	44	22	0	10
Cc1noc(C)c1NC(=O)Nc1ccc2c(c1)CC(=O)N([C@@H](C)CO)C[C@@H](C)[C@H](CN(C)S(=O)(=O)c1ccc(F)cc1)O2	.	-10	.	-11[16.7 µM]	.	.
C[C@H]1CN([C@@H](C)CO)C(=O)Cc2cc(NC(=O)Cc3ccccc3)ccc2O[C@H]1CN(C)Cc1ccc(C(=O)O)cc1	.	11	.	9[16.7 µM]	.	.
